Bioassay records as filed in PubChem BioAssay.
TNAP inh hi DEA: human TNAP enzyme inhibitors, primary screen, biochemical, luminescent, high phosphate acceptor level, uHTS | 200,000 tested, 0.03% active | Alkaline phosphatase, tissue-nonspecific isozyme (Homo sapiens), P05186 | inhibition, % at 20 µM | purified TNAP, CDP-star luminescence, 1 M DEA;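 active = over 50% inhibition of tissue-nonspecific alkaline phosphatase at 20 µM in the single-dose screen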;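 also: plate controls were DMSO wells for no effect and EDTA-quenched wells as full inhibition for full effect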
Target sequence (P05186 whole entry, looked up): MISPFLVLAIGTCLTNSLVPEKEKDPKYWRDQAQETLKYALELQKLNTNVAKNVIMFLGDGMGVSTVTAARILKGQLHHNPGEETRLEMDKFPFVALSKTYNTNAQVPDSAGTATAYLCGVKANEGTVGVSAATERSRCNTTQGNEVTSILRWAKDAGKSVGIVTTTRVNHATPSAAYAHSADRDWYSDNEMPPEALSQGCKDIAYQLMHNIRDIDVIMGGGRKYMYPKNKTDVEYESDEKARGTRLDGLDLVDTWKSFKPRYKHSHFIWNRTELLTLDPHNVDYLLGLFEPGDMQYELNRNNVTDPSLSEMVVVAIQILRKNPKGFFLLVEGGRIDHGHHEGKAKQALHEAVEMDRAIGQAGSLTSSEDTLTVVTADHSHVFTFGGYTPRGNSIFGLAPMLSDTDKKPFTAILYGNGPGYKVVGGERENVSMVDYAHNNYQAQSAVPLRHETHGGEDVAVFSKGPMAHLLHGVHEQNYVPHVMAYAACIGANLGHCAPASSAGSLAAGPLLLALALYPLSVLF
TNAP inh noacc: human TNAP enzyme inhibitors, primary screen, biochemical, luminescent, no phosphate acceptor, uHTS | purified TNAP, CDP-star luminescence, 30 min | inhibition, % at 20 µM | 200,000 tested, 0.26% active;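 active = tissue-nonspecific alkaline phosphatase inhibition above about 50% at 20 µM in the single-dose screen, limit read from the data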;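 also: 0% = DMSO negative control and 100% = EDTA positive control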
TNAP act hiacc: TNAP activators at high phosphate acceptor level, primary screen, biochemical, luminescence, uHTS | purified TNAP, CDP-star luminescence, 1 M DEA, 30 min; active compounds read high; 0 = EDTA background, 1 = DMSO-only activity | activation factor at 20 µM | 200,000 tested, under 10 active | AID 1136, 2008;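 active = activation factor at least 2 at 20 µM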
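Dosing: 20 µM single point. System: human TNAP. Amount: TNAP 1/800 final. Incubation: 30 min, room temperature. Read-out: TNAP activation factor scaled between EDTA and DMSO control wells. Signal: luminescence from CDP-star hydrolysis. Medium: 1 M DEA, pH 9.8, Mg2+, Zn2+. Control set: EDTA negative control, DMSO positive control.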
Lmaj promast: Leishmania major promastigote growth inhibition, primary screen; Leishmania major promastigotes, resazurin fluorescence viability; inhibition, % at 10 µM; 200,000 tested, 9% active; AID 1063, 2008; in the data active = inhibition above about 50%;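 also: promastigotes grown with compound for 44 hours at 28 °C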
PTEN del growth: growth suppression of PTEN-null HCT116, primary screen, cell-based, CellTiter-Glo; viability, % at 10 µM; 140,000 tested, 1.2% active; AID 827, 2007; HCT116 PTEN-null viability, 60 h; active compounds read low;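 active = viability at or below a set limit, 4 SD under the median of all tested compounds, cut at about 3.7% in these data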;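 also: PTEN knockout HCT116 line with beta catenin targeted HCT116 as companion control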
HCT116 bCat-KO: primary screen for growth suppressors in beta-catenin knockout HCT116 cells (colon tumor, human); HCT116 beta-catenin knockout viability, CellTiter-Glo, 60 h; active compounds read low; viability, % at 10 µM; 140,000 tested, 1.5% active; AID 818, 2007;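 active = viability at or under a set limit, the compound median less 4 SD, cut at about 6% in these data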;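 also: 0% = Hyamine 1622 control at 20 µM and 100% = untreated cell control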
Numbers without * were called inactive; nt = not tested or not shown. In the library only some 9.6% were active in any assay of this set; here they are far more common.

SMILES	TNAP inh hi DEA	TNAP inh noacc	TNAP act hiacc	Lmaj promast	PTEN del growth	HCT116 bCat-KO
CN1CCN(CC(=O)N2CCn3c4c(c5cc(C6CCCCC6)ccc53)CCCC42)CC1 (stereo unspecified)	-1.0	0.6	1	100.5*	1.6*	1.3*
Cc1ccccc1-n1nc2c(c1NC(=O)/C=C\c1ccc3c(c1)OCO3)CSC2	-3.4	-0.8	1	68.0*	83.1	92.8
O=c1c2ccccc2nnn1COc1ccc(Cl)cc1Br	-2.1	-11.9	1	-3.0	nt	nt
O=C(/C=C/Nc1ccccc1Oc1ccccc1)c1ccco1	-0.7	-8.7	1	77.3*	nt	nt
CCCCC(=O)Nc1ccc(C(N)=O)cc1	-0.6	-9.9	1	-8.8	92.4	92.0
CCN(CC)S(=O)(=O)c1ccc(N2CCOCC2)c(NS(=O)(=O)c2cc(C(C)(C)C)ccc2C)c1	0.8	-11.5	1	93.4*	71.8	62.2
CCN1CCN(c2ccc(N=Cc3ccccc3O)cc2)CC1	-0.6	6.2	1	-0.5	nt	nt
CSCCC(NC(=O)C1CCC(C)CC1)C(=O)O (stereo unspecified)	-0.4	-1.2	1	47.3	96.0	104.1
Cc1ccc(CN2C3=NCCCN3c3ccccc32)cc1	-6.1	-13.5	1.1	6.5	63.2	65.2
Cc1ccn2c(NC3CCCC3)c(-c3ccsc3)nc2c1	-5.8	-47.8	1.1	16.0	nt	nt
c1ccc2c(c1)nc(NCc1ccc3c(c1)OCO3)n2CCN1CCOCC1	-5.3	-8.2	1.1	2.6	nt	nt
COc1ccc(-n2nnnc2SCC(=O)Nc2ccccc2N2CCOCC2)cc1OC	-1.8	-3.2	1	92.7*	nt	nt
Cc1ccc(CNc2ccc3c(c2)OCO3)cc1	3.5	-4.1	1	100.3*	18.2	22.6
Cc1nc(NC(=O)c2ccco2)sc1-c1csc(Nc2ccc(Cl)cc2Cl)n1	-2.6	-7.1	1	73.7*	67.2	75.5
COc1cc(SC)ccc1C(=O)Nc1c(C)cccc1C	-4.8	-7.8	1	27.3	nt	nt
O=C(NCCN1C(=O)S/C(=C/c2cccnc2)C1=O)C1CC(=O)N(Cc2ccccc2)C1 (stereo unspecified)	-0.8	10.9	1	-3.7	nt	nt
CCCCCN1C(=O)Cn2c(nc3ccccc3c2=O)C1C (stereo unspecified)	-5.5	-3.5	1.1	-1.8	nt	nt
COc1ccc(NC(=O)[C@@H](NC(=O)c2ccccc2)C(C)C)cc1S(=O)(=O)N1CCCCC1	-3.2	-15.3	1	72.4*	92.0	93.6
COc1ccc(OC)c(/C=N/NC(=O)c2ccc(Cn3cc([N+](=O)[O-])cn3)o2)c1	-7.4	-12.0	1.1	9.6	96.3	98.1
Fc1ccc(-c2csc(=S)[nH]2)cc1	-1.5	-2.6	1	93.0*	nt	nt
CCC(=O)c1c(NC(CC)CO)cc(C)oc1=O (stereo unspecified)	-0.4	-11.5	1	-4.3	nt	nt
Cc1ccc(NC(=O)Cn2cccc2)cc1	-3.5	-9.4	1	-6.1	nt	nt
O=C(NC(Cc1ccc2c(c1)OCO2)C(=O)NC(Cc1ccccc1)C(=O)O)c1ccccc1 (stereo unspecified)	-2.2	-12.3	1	88.4*	94.4	93.7
Cc1cccnc1NC(=O)/C=C/c1ccc2c(c1)OCO2	-1.9	-1.4	1	-4.3	100.9	82.3
COC(=O)c1ccc(NC(=O)CN2C(=O)CNC2=O)cc1	0.7	-4.5	1	90.7*	92.5	88.1
O=C(Nc1ccccc1)N1N=C(c2ccc(F)cc2)CC1c1ccc(F)cc1 (stereo unspecified)	-3.5	-17.6	1	92.3*	61.8	60.3
CN(c1ccccc1)S(=O)(=O)c1cccc(C(=O)OCC(=O)NCc2ccco2)c1	-6.1	-10.0	1.1	8.7	nt	nt
